Source: ChEMBL document CHEMBL4007399, “Discovery and Synthesis of a Phosphoramidate Prodrug of a Pyrrolo[2,1-f][triazin-4-amino] Adenine C-Nucleoside (GS-5734) for the Treatment of Ebola and Emerging Viruses” (J Med Chem, 2017)

Tests used:
[1] = tested on: Ebolavirus; experiment: Antiviral activity against Ebolavirus infected in rhesus monkey assessed as viral RNA copies at 10 mg/kg, iv administered daily administered daily starting from day 3 post infection measured on day 5 and 7 (reference value: 10^9 copies/ml); format: functional
[2] = tested on: PBMC; experiment: Drug metabolism in rhesus monkey PBMC assessed as ((2R,3S,4R,5R)-5-(4-aminopyrrolo[1,2-f][1,2,4]triazin-7-yl)-5-cyano-3,4-dihydroxytetrahydrofuran-2-yl)methyl tetrahydrogen triphosphate levels at 10 mg/kg, iv administered as single bolus dose up to 2 hrs; format: ADME, organism-based, Macaca mulatta; settings: in vivo
How it was run: (§1)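 Rhesus monkeys received a single 10 mg/kg iv slow bolus. The active triphosphate metabolite was measured inside PBMCs over time to build a concentration–time profile. Values are mean ± SD, n = 3 per time point.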

[3] = Drug metabolism in cynomolgus monkey testes at 10 mg/kg, iv after 168 hrs post dose; format: ADME, organism-based, Macaca fascicularis, Testis; settings: in vivo
[4] = tested on: Homo sapiens; experiment: Toxicity in phase-1 acute meningoencephalytis patient at 150 mg, iv qd administered daily for 2 days followed by 225 mg for 14 days; format: organism-based; settings: in vivo
[5] = tested on: HEp-2; experiment: Cytotoxicity against human Hep2 cells assessed as reduction in cell viability after 4 to 5 days by Cell-Titer Glo assay; format: cell-based; settings: hep-2
[6] = tested on: Brain; experiment: Drug uptake in cynomolgus monkey brain at 10 mg/kg, iv at 168 hrs post dose; format: ADME, organism-based, Macaca fascicularis; settings: in vivo
[7] = tested on: Plasma; experiment: Drug uptake in cynomolgus monkey plasma at 10 mg/kg, iv at 4 hrs post dose; format: ADME, organism-based, Macaca fascicularis; settings: in vivo
[8] = Drug uptake in cynomolgus monkey epididymis at 10 mg/kg, iv at 4 hrs post dose; format: ADME, organism-based, Macaca fascicularis; settings: in vivo
[9] = tested on: PBMC; experiment: Time at which plasma concentration greater than in vitro EBOV antiviral IC50 in rhesus monkey PBMC assessed as ((2R,3S,4R,5R)-5-(4-aminopyrrolo[1,2-f][1,2,4]triazin-7-yl)-5-cyano-3,4-dihydroxytetrahydrofuran-2-yl)methyl tetrahydrogen triphosphate levels at 10 mg/kg, iv administered as single bolus; format: ADME, organism-based, Macaca mulatta; settings: in vivo; how it was run: as §1
[10] = tested on: Hepatitis C virus; experiment: Antiviral activity against Hepatitis C virus genotype 1b infected in human HuH7 cells preincubated with cells for 3 days followed by viral infection by luciferase assay; format: functional, cell-based, Hepacivirus hominis
[11] = Drug uptake in cynomolgus monkey testes at 10 mg/kg, iv at 4 hrs post dose; format: ADME, organism-based, Macaca fascicularis, Testis; settings: in vivo
[12] = tested on: Homo sapiens; experiment: Toxicity in iv dosed phase-1 acute meningoencephalytis patient administered as single dose; format: organism-based; settings: in vivo
[13] = tested on: Plasma; experiment: Prodrug conversion in rhesus monkey plasma assessed as (2R,3R,4S,5R)-2-(4-aminopyrrolo[1,2-f][1,2,4]triazin-7-yl)-3,4-dihydroxy-5-(hydroxymethyl)tetrahydrofuran-2-carbonitrile formation at 10 mg/kg, iv administered as single bolus dose; format: ADME, organism-based, Macaca mulatta; settings: in vivo
How it was run: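 Rhesus monkeys received a single 10 mg/kg iv slow bolus. Plasma was sampled over time, and the prodrug and the parent nucleoside formed from it were both quantified to give a concentration–time profile. Values are mean ± SD, n = 3 per time point.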

[14] = Lipophilicity, log D of the compound after 30 mins by HPLC/UV method; format: physicochemical; settings: 0.5 h
[15] = tested on: Ebolavirus; experiment: Antiviral activity against GFP-fused Ebolavirus infected in TERT-immortalized HMVEC assessed as reduction in viral replication preincubated with cells followed by viral infection measured after 3 to 4 days by fluorescence assay; format: functional
[16] = tested on: Ebolavirus; experiment: Antiviral activity against Ebolavirus Kikwit infected in human HeLa cells assessed as reduction in viral glycoprotein levels preincubated with cells for 2 hrs followed by viral infection measured after 48 hrs by immunostaining based assay; format: functional, cell-based; settings: hela
[17] = tested on: Ebolavirus; experiment: Antiviral activity against Ebolavirus infected in rhesus monkey assessed as survival rate at 3 mg/kg, iv qd administered continuously starting from day 3 post infection for 12 days measured on day 28 (reference value: 33%); format: functional; settings: Orthoebolavirus, in Macaca mulatta
[18] = tested on: Human orthopneumovirus; experiment: Antiviral activity against Respiratory syncytial virus A2 infected in human Hep2 cells assessed as reduction of virus-induced cytopathic effect after 4 days by Cell-Titer Glo assay; format: functional, cell-based
[19] = tested on: Brain; experiment: Drug uptake in cynomolgus monkey brain at 10 mg/kg, iv at 4 hrs post dose; format: ADME, organism-based, Macaca fascicularis; settings: in vivo
[20] = tested on: Plasma; experiment: Half life in human plasma at 2 uM by LC/MS/MS analysis; format: ADME, cell-free; settings: 2 µM
[21] = tested on: Ebolavirus; experiment: Antiviral activity against Ebolavirus Kikwit infected in human macrophages preincubated with cells for 2 hrs followed by viral infection measured after 48 hrs; format: functional
[22] = tested on: MT4; experiment: Cytotoxicity against human MT4 cells assessed as reduction in cell viability after 4 to 5 days by Cell-Titer Glo assay; format: cell-based; settings: mt4
[23] = tested on: Ebolavirus; experiment: Antiviral activity against Ebolavirus infected in rhesus monkey assessed as survival rate at 10 mg/kg, iv administered daily starting from day 3 post infection for 12 days relative to control; format: functional; settings: Orthoebolavirus, in Macaca mulatta

In the case of `CCC(CC)COC(=O)[C@H](C)N[P@](=O)(OC[C@H]1O[C@@](C#N)(c2ccc3c(N)ncnn23)[C@H](O)[C@@H]1O)Oc1ccccc1`, the Activity [1] is reported as less than 80000 mL⁻¹, the Drug metabolism [2] is reported as “Metabolite_Detected” and the Drug uptake [3] is reported as “Metabolite_Detected”. For the same compound, the Activity [4] was “Non-Toxic”, the CC50 [5] was 6100 nM and the Drug uptake [6] was “Active”. The Drug uptake [7] was “Active”, the Drug uptake [8] was “Active” and the Time [9] was 24 h. The EC50 [10] was 57 nM, the Drug uptake [11] was “Active” and the Activity [12] was “Non-Toxic”. The Drug metabolism [13] was “Metabolite_Detected”, the logD [14] was 2.1 and the EC50 [15] was 53 nM. The EC50 [16] was 100 nM, the survival at 3 mg/kg [17] was 66% and the EC50 [18] was 15 nM. The Drug uptake [19] was “Not Active”, the t1/2 [20] was 1.15 h and the EC50 [21] was 86 nM. The CC50 [22] was 1700 nM and the survival at 10 mg/kg [23] was 100%.
